Experimental data taken from paper PMC6560181 (Cell chemical biology, 2018).

Key:
[1] = tested on: polymyxin-susceptible strains of P. aeruginosa and K. pneumoniae; assay: MIC by broth microdilution, polymyxin-susceptible strains; assay type: cell-based
[2] = tested on: polymyxin-resistant clinical isolates of P. aeruginosa, A. baumannii and K. pneumoniae; assay: MIC by broth microdilution, polymyxin-resistant clinical isolates; assay type: cell-based
[3] = tested on: mcr isolates of K. pneumoniae and Escherichia coli; assay: MIC against mcr isolates; assay type: cell-based; details: mcr isolates (Table S4)
[4] = tested on: P. aeruginosa FADDI-PA070; assay: MIC against P. aeruginosa FADDI-PA070; assay type: cell-based
[5] = tested on: polymyxin-resistant P. aeruginosa strain FADDI-PA070; assay: Static time-kill study; assay type: cell-based; details: for log10 CFU/mL kill: 32 μg/mL, 1–4 h polymyxin B, 0.5–6 h octapeptin C4; for antimicrobial effect in time-kill: 1 or 4 μg/mL
E. coli ATCC 25922 cells [6] = assay: Membrane depolarisation diSC3-5 assay; assay type: cell-based; details: 30 min incubation
E. coli ATCC 25922 cells [7] = assay: Inner membrane permeabilisation, SYTOX Green flow cytometry; assay type: cell-based; details: 1 h at 37°C
[8] = Carboxyfluorescein leakage from lipid vesicles; details: vesicles containing lipid A
Procedure, shortened: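 CF-loaded vesicles (50 mM CF; final lipid 5 µM) were made of POPC, POPC/POPG 4:1 or POPC/lipid A 4:1 in 10 mM HEPES pH 7.4 with 150 mM NaCl. Vesicles were exposed for 20 min to lipopeptide at 128–0.06 µg/mL. Leakage was read as CF de-quenching (ex 485 nm, em 520 nm).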

[9] = set-up: species or system mice; details: mouse, in vivo, iv, 10 mg/kg
[10] = assay type: in vitro ADME; details: rat
[11] = Acute toxicity after subcutaneous dose in mice; assay type: in vivo; details: subcutaneous dose of 40 mg/kg
human red blood cells = assay: Haemolysis of human red blood cells; assay type: cell-based; details: concentrations up to 100 μg/mL
[12] = Mouse nephrotoxicity model, kidney histopathology; assay type: in vivo, mice; details: 12 mg/kg sc every 2 h, accumulated dose 72 mg/kg

Substance | MIC [1] [µg/mL] | MIC [2] [µg/mL] | MIC [3] [µg/mL] | MIC [4] [µg/mL] | log10 CFU/mL kill [5] | antimicrobial effect in time-kill [5] | final log10 CFU/mL reduction ([5]; 24 h, after regrowth) | membrane depolarisation (E. coli ATCC 25922 cells [6]) | membrane disruption (SYTOX Green uptake) (E. coli ATCC 25922 cells [7]) | leakage from lipid vesicles [8] | half-life [9] [h] | total clearance [9] [mL/min/kg] | plasma protein binding [10] [%] | acute toxic effects [11] | haemolysis (human red blood cells) | kidney histopathology lesions [12]
polymyxin B | 0.25 to 1 | 4 to 128 | 4 to 16 | ≥ 128 | six | no antimicrobial effect | three | induced membrane depolarisation | disrupted both the outer and inner membranes | destabilised the membrane | 3.6 | 7.3 | 83 | acute toxic effects |  | 
colistin | 0.25 to 1 | 4 to 128 | 4 to 16 |  | poor killing activity | no antimicrobial effect |  | induced membrane depolarisation | disrupted both the outer and inner membranes | destabilised the membrane |  |  |  |  | no detectable haemolysis | severe Grade 1–2 lesions
